Experimental data published in ChEMBL document CHEMBL1154067, “Antiviral and cytotoxic activities of aminoarylazo compounds and aryltriazene derivatives” (Bioorg Med Chem, 2009).
The source made the active and inactive calls. No rule for the calls is given here.

Key:
Poliovirus 1 = experiment: Antiviral activity against Human poliovirus 1 strain Sabin after 2 days by plaque reduction assay; format: functional; conditions: Enterovirus C, 48 h
[1] = tested on: Respiratory syncytial virus; experiment: Antiviral activity against Respiratory syncytial virus A2 infected in Vero-76 cells after 5 days by plaque reduction assay; format: functional, organism-based; conditions: human respiratory syncytial virus, A2, Vero 76, 120 h
[2] = Cytotoxicity against hamster BHK21 cells assessed as reduction in cell viability after 48 to 96 hrs by MTT assay; format: cell-based, Mesocricetus auratus, BHK-21; conditions: bhk-21
How it was run: (§1)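 Mock-infected cells in maintenance medium, MDBK at 6 × 10^5 and BHK at 1 × 10^6 cells/mL initial density, with or without serial compound dilutions. Run in parallel with antiviral assays. Viability by MTT after 48–96 h at 37 °C, 5% CO2. CC50 = concentration reducing viability 50%.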

Human alphaherpesvirus 1 = experiment: Antiviral activity against HSV1 infected in Vero-76 cells after 3 days by plaque reduction assay; format: functional, organism-based; conditions: Human alphaherpesvirus 1, Vero 76, 72 h
Vaccinia virus = experiment: Antiviral activity against Vaccinia virus after 3 days by plaque reduction assay; format: functional, organism-based; conditions: Orthopoxvirus vaccinia
[3] = tested on: Vesicular stomatitis virus; experiment: Antiviral activity against Vesicular stomatitis virus after 2 days by plaque reduction assay; format: functional, organism-based
Yellow fever virus = experiment: Antiviral activity against Yellow fever virus infected in BHK-21 cells assessed as inhibition of virus-induced cytopathicity after 3 to 4 days by MTT assay; format: functional, organism-based
[4] = Cytotoxicity against MDBK cells after 48 to 96 hrs by MTT assay; format: cell-based, Bos taurus; conditions: cattle, mdbk; how it was run: as §1
Coxsackievirus B2 = experiment: Antiviral activity against Coxsackie virus type B2 virus infected in african green monkey Vero-76 cells after 3 days by plaque reduction assay; format: functional, organism-based; conditions: Enterovirus B, Vero 76, 72 h
How it was run: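 Vero 76 cells seeded at 2 × 10^5 cells/well, grown overnight to confluence at 37 °C in 5% CO2, then infected at 50–100 PFU/well. Unadsorbed virus removed. Overlay of DMEM with 1% inactivated FCS and 0.75% methylcellulose, with or without serial compound dilutions. After 3 days at 37 °C, fixed and stained with crystal violet in PBS/50% ethanol; plaques counted. EC50 is the concentration reducing plaque number by 50%.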

Vero = experiment: Cytotoxicity against african green monkey Vero 76 cells by crystal violet staining; format: cell-based; conditions: chlorocebus sabaeus, vero
How it was run: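 Mock-infected Vero 76 seeded at 4 × 10^5 cells/mL, run in parallel with plaque assays, with or without serial compound dilutions. Cell number of monolayers determined by crystal violet staining. CC50 = concentration reducing viable cell number 50%.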

[5] = tested on: Mammalian orthoreovirus 1; experiment: Antiviral activity against Reovirus-1 infected in BHK-21 cells assessed as inhibition of virus-induced cytopathicity after 3 to 4 days by MTT assay; format: functional, organism-based; conditions: Mammalian orthoreovirus 1, BHK-21
How it was run: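 BHK-21 cells seeded at 5 × 10^4 cells/well, grown overnight to confluent monolayers at 37 °C in 5% CO2, then infected at m.o.i. 0.01 in serum-free medium. One hour later, MEM Earle's with 1% final inactivated FCS added, with or without serial compound dilutions. Viability read by MTT after 3–4 days at 37 °C. EC50 is the concentration giving 50% protection from cytopathogenicity.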

[6] = tested on: Human immunodeficiency virus 1; experiment: Antiviral activity against HIV1 infected in human MT4 cells assessed as inhibition of virus-induced cytopathicity after 4 days by MTT assay; format: functional, organism-based
MT4 = experiment: Cytotoxicity against human MT4 cells after 96 hrs by MTT assay; format: cell-based; conditions: mt4, 96 h
How it was run: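 Exponentially growing mock-infected MT-4 seeded at 1 × 10^5 cells/mL in RPMI-1640 with 10% FCS, penicillin and streptomycin. Incubated with or without serial compound dilutions at 37 °C, 5% CO2. Viability by MTT after 96 h. CC50 = concentration reducing viability 50%.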

Structure (SMILES)	EC50 (Poliovirus 1)	EC50 [1]	CC50 [2]	EC50 (Human alphaherpesvirus 1)	Activity (Vaccinia virus)	Activity [3]	EC50 (Yellow fever virus)	CC50 [4]	EC50 (Coxsackievirus B2)	CC50 (Vero)	EC50 [5]	inhibition [6]	CC50 (MT4)
Fc1ccc(F)c(/N=N/N2CCCC2)c1	44 µM	> 100 µM	> 100 µM	> 100 µM	inactive	inactive	> 100 µM	> 100 µM	35 µM	> 100 µM	> 100 µM	inactive	> 100 µM
Clc1cccc(/N=N/N2CCCC2)c1	≥ 100 µM	> 100 µM	> 100 µM	> 100 µM	inactive	inactive	> 100 µM	> 100 µM	> 100 µM	≥ 100 µM	> 100 µM	inactive	> 100 µM
CCOC(=O)N1CCN(/N=N/c2ccccc2)CC1	> 90 µM	> 90 µM	> 100 µM	> 90 µM	inactive	inactive	> 100 µM	> 100 µM	30 µM	90 µM	> 100 µM	inactive	100 µM
FC(F)(F)c1cccc(/N=N/N2CCCC2)c1	> 100 µM	> 100 µM	> 100 µM	> 100 µM	inactive	inactive	> 100 µM	> 100 µM	> 100 µM	> 100 µM	> 100 µM	inactive	> 100 µM
CN1CCN(/N=N/c2cc(F)ccc2F)CC1	> 100 µM	> 100 µM	> 100 µM	64 µM	inactive	inactive	50 µM	> 100 µM	71 µM	≥ 100 µM	30 µM	inactive	> 100 µM
Clc1ccc(/N=N/N2CCCC2)cc1Cl	25 µM	20 µM	50 µM	> 58 µM	inactive	inactive	> 50 µM	70 µM	> 58 µM	58 µM	> 50 µM	inactive	75 µM
Clc1cccc(/N=N/N2CCCCC2)c1	> 100 µM	> 100 µM	> 100 µM	> 100 µM	inactive	inactive	> 100 µM	> 100 µM	> 100 µM	> 100 µM	> 100 µM	inactive	> 100 µM
O=[N+]([O-])c1cccc(/N=N/N2CCCCC2)c1	> 83 µM	> 83 µM	> 100 µM	> 83 µM	inactive	inactive	> 100 µM	> 100 µM	> 83 µM	83 µM	> 100 µM	inactive	> 100 µM
c1ccc(N=NNc2ccccc2)cc1	–	–	> 100 µM	–	–	–	–	> 100 µM	–	90 µM	–	–	47 µM
O=C1CCN(/N=N/c2ccccc2)CC1	> 60 µM	> 60 µM	90 µM	> 60 µM	inactive	inactive	> 90 µM	≥ 100 µM	13 µM	60 µM	> 90 µM	inactive	> 100 µM
O=c1cccc2n1CC1CC2CN(/N=N/c2cccc([N+](=O)[O-])c2)C1 (centres undefined)	> 90 µM	≥ 90 µM	> 100 µM	> 90 µM	inactive	inactive	> 100 µM	> 100 µM	> 90 µM	90 µM	80 µM	inactive	> 100 µM
